Assay results from PubChem BioAssay.
Calls of active or inactive are those of the source.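 Rule for the calls: active = growth inhibition above 25% in both replicates, a cutoff set 3 SD above the mean; inconclusive = above 25% in only one replicate; inactive = the rest.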

Test: OD615 S. cerevisiae growth inhibition, permissive medium, pilot counter-assay, permissive growth control for S. cerevisiae lifespan shortening project (AID 705)
Settings: OD615, 24 h, at 10 µM, hits give high values
In short: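 System: engineered DeaD yeast; Medium: permissive raffinose/galactose medium; Compound dosing: 10 µM single dose, 0.25% DMSO; Incubation: 4 h cell pre-growth, 24 h exposure at 30 °C; Technique: OD at 615 nm; Evaluation: growth inhibition from lowered OD615 after 24 h.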

SMILES	growth inhibition
Cc1ccc(C2/C(=C(/O)c3ccc(Br)cc3)C(=O)C(=O)N2Cc2ccco2)o1 (stereo unspecified)	-16.2% (inactive)
C=CCN(C(=O)CN1CCOCC1)c1nc(C)c(-c2ccccc2)s1	-16.4% (inactive)
CCOc1cccc(=O)c2c(C)n(Cc3ccco3)c(C)c12	-12.4% (inactive)
CCOc1ccc(N(CC(=O)Nc2ccc(C)cc2)S(=O)(=O)c2c(C)noc2C)cc1	-18.5% (inactive)
CCCc1ccc(Oc2cn[nH]c2-c2ccc(O)cc2O)cc1	-16.3% (inactive)
CCOC(=O)N1CCN(C(=O)C2CCN(Cc3nc(-c4ccccc4C)oc3C)CC2)CC1	-13.5% (inactive)
Cc1cccc(NC(=O)CN2CCN(CC(=O)Nc3cccc(C)c3)CC2)c1	-14.3% (inactive)
COc1ccc(-c2nc(CSCC(=O)N3CCC(C(N)=O)CC3)c(C)o2)cc1OC	-2.87% (inactive)
O=C1CC(c2ccco2)Sc2nc3ccccc3n21 (stereo unspecified)	-10.5% (inactive)
COc1cc(NC(=O)c2onc(C)c2Cl)c(OC)cc1Cl	-3% (inactive)
C/C(=C1/SC(N2CCOCC2)=NC1=O)c1ccc(Br)cc1	-1.67% (inactive)
COc1ccc(OC)c(C2=Nn3c(nnc3-c3ccncc3)SC2)c1	0.735% (inactive)
CCOc1ccc2nc(N3CCCC(C(=O)N4CCN(CC)CC4)C3)sc2c1 (stereo unspecified)	-4.44% (inactive)
O=C(Nc1nccs1)C12CC3CC(C1)CC(C(=O)Nc1nccs1)(C3)C2	1.86% (inactive)
O=C(NC1CCCCC1)N1CCCc2ccccc21	2.93% (inactive)
COc1ccc(C(=O)OCCN2C(=O)c3ccccc3C2=O)cc1	-3.96% (inactive)
